# Apaf1 activ – activators of human Apaf-1 apoptosome, primary screen, biochemical, DEVD-Rh110 fluorescence, uHTS; AID 489031, 2010; Apaf-1 apoptosome caspase-3 activation; stronger effect = lower value; activity change, negative = activation, % at 20 µM; Apoptotic protease-activating factor 1 (Homo sapiens), O14727; 330,000 tested, 0.31% active;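 active = activity change at or below -40% at 20 µM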
#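 system = biochemical Apaf-1 apoptosome reconstitution | buffer or medium = 20 mM HEPES pH 7.5 with CHAPS, BSA | also added = dATP and cytochrome c as apoptosome triggers, (Z-DEVD)2-Rh110 substrate | incubation = 30 min compound preincubation and 50 min reaction, both room temperature | measured by = fluorescence, 540 nm emission, 480 nm excitation | read-out basis = Caspase-3 cleavage activity downstream of Apaf-1 activation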
# Rh110 interf act – Rh110 fluorescence interference by putative Apaf-1 activators, confirmation, artefact control for Apaf-1 activator project, biochemical, 20 µM; 980 tested, under 10 active; quenched caspase reaction, Ex480/Em540; fluorescence interference (activity change), % at 20 µM, hits read low; shares compounds with Apaf1 activ; AID 504616, 2011;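 active = mean activity change at or below -40% when tested at 20 µM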
# Apaf-1 act conf2 – Apaf-1 activators, single-dose retest, confirmation, biochemical, fluorescence, DEVD-Rh110, 20 µM. shares compounds with Apaf1 activ. reconstituted apoptosome caspase-3 activity; stronger effect = lower value. activity change, negative = activation, % at 20 µM. 980 tested, 5% active. AID 504617, 2011;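 active = mean activity change at or below -40%, meaning activation of 40% or more, at 20 µM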
# An asterisk follows results filed as active. Only a sample is shown.
SMILES,Apaf1 activ,others
O=[N+]([O-])c1ccccc1-c1cc(-c2ccccc2)cc(-c2ccccc2)[n+]1Cc1ccccc1Cl,52.8,
CCCCN1C(=N)C(CC)(CC)C(=O)NC1=O,-42.5*,Rh110 interf act=4.4;Apaf-1 act conf2=8.1
O=[N+]([O-])c1ccc(NC2CCCC2)c2ccncc12,41.9,
CCn1nc(/C=C/c2ccccc2)nc2c(=O)n(C)c(=O)nc1-2,98.8,
O=C(c1ccc2nc(-c3ccco3)c(-c3ccco3)nc2c1)N1CCC2(CC1)OCCO2,56.4,
O=[N+]([O-])c1ccc(NC2CCN(Cc3ccccc3)CC2)c2ccncc12,74.2,
O=C1C=Cc2ccccc2C1=O,61.8,
O=C1NC(=O)C(=Cc2ccc(Oc3ccc([N+](=O)[O-])cc3)cc2)C(=O)N1,42.8,
COc1cc2c(cc1OC)-c1c(OC)c(OC)cc3c1C(C2)N(C)CC3 (centres undefined),95.1,
Brc1ccc(Oc2ccc(Br)cc2Br)c(Br)c1,-139.5*,Rh110 interf act=12.0;Apaf-1 act conf2=6.8
CCC(C)N1C(=O)NC(=O)C2(Cc3c(ccc4ccccc34)N(C)C2)C1=O (centres undefined),64.8,
Nc1c(C(=O)NCc2ccco2)c2nc3ccccc3nc2n1CCN1CCOCC1,44.2,
O=C1NC(=O)N(c2ccc(Cl)cc2)C(=O)/C1=C/c1coc2ccc(O)cc2c1=O,-40.9*,Rh110 interf act=0.0;Apaf-1 act conf2=17.4
CCCCCCn1c(N)c(C(=O)NCCN2CCOCC2)c2nc3ccccc3nc21,51.8,
CCOC(=O)c1cc(CC)sc1/N=C/c1c(O)[nH]c(=S)[nH]c1=O,-199.8*,Rh110 interf act=-133.3*;Apaf-1 act conf2=4.7
CCN1/C(=C\C=C\C2=[N+](CC)c3ccccc3C2(C)C)C(C)(C)c2ccccc21,56.4,
COc1ccc(Cn2c(N)c(C(=O)NCc3ccco3)c3nc4ccccc4nc32)cc1,66.9,
Cn1c(=O)[nH]c2nncnc2c1=O,68.1,
ClC1C(Cl)C(Cl)C(Cl)C(Cl)C1Cl (centres undefined),-1.7,
CC(C)CCn1c(N)c(C(=O)OCC2CCCO2)c2nc3ccccc3nc21 (centres undefined),41.3,
COC(=O)C1=C(c2ccc(OCc3ccccc3)cc2)C[C@@H]2CC[C@H]1N2C(=O)NC1CCN(Cc2ccccc2)CC1,57.7,
COc1ccccc1CCNCc1cc2c(cc1[N+](=O)[O-])OCO2,-192.1*,Rh110 interf act=5.3;Apaf-1 act conf2=12.8
COC(=O)C(Cc1ccc(N(CCCl)CCCl)cc1)N=Cc1ccccc1O (centres undefined),-62.9*,
CCCCn1c(N)c(C(=O)NCc2cccs2)c2nc3ccccc3nc21,85.0,
Nc1c(C(=O)NCCCc2ccccc2)c2nc3ccccc3nc2n1Cc1cccs1,83.8,
SMILES,Apaf1 activ,others
COc1cc2c(cc1O)C[C@H]1NCCc3cc4c(c-2c31)OCO4,71.0,
CCCCn1c(NC(=O)c2ccco2)c(C(=O)OCC)c2nc3ccccc3nc21,82.6,
NC(N)=N/N=C/c1cn(-c2ccccc2)nc1-c1cccs1,40.9,
COC(=O)c1nc(-c2ccc3c(n2)C(=O)C(N)=C(OC)C3=O)c(N)c(-c2ccc(OC)c(OC)c2O)c1C,88.8,
CCCCNC(=O)c1c(N)n(Cc2ccc3c(c2)OCO3)c2nc3ccccc3nc12,95.4,
Nc1c(C(=O)NCc2ccco2)c2nc3ccccc3nc2n1Cc1ccc(F)cc1,89.3,
Clc1ccc(C[n+]2c(-c3ccccc3)cc(-c3ccccc3)cc2-c2ccccc2)cc1,52.2,
CCCCOCCCn1c(N)c(C(=O)OCCOC)c2nc3ccccc3nc21,65.9,
C=CCN1CC[C@]23c4c5ccc(O)c4O[C@H]2C(=O)CC[C@@]3(O)[C@H]1C5,14.8,
CC(C)[C@H]1C(=O)N2CCC[C@H]2[C@]2(O)O[C@](NC(=O)[C@@H]3C=C4c5cccc6[nH]cc(c56)C[C@H]4N(C)C3)(C(C)C)C(=O)N12,94.8,
COc1cc(C(c2c(C)[nH]n(-c3ccccc3)c2=O)c2c(C)[nH]n(-c3ccccc3)c2=O)cc(OC)c1OC,91.8,
COC(=O)C(O)(c1c(C)[nH]n(-c2ccccc2)c1=O)C(F)(F)F (centres undefined),78.6,
COc1ccc(C(=O)Cn2c(NCCCl)nc3ccccc32)cc1,-330.6*,Rh110 interf act=2.2;Apaf-1 act conf2=11.8
O=c1[nH]c2ccccc2n1CCCN1CCC(n2c(=O)[nH]c3cc(Cl)ccc32)CC1,-41.4*,Rh110 interf act=3.8;Apaf-1 act conf2=3.8
CCC(COC(=O)c1cc(OC)c(OC)c(OC)c1)(c1ccccc1)N(C)C (centres undefined),12.3,
COCCCn1c(N)c(C(=O)NCCC(C)C)c2nc3ccccc3nc21,90.6,
Cc1ccc(-n2c(C)nc3ccccc3c2=O)c(C)c1,-76.5*,Rh110 interf act=8.5;Apaf-1 act conf2=9.0
Cc1cc(/C=C2/C(=O)NC(=O)N(Cc3ccco3)C2=O)c(C)n1-c1ccccc1,-52.9*,Rh110 interf act=-4.2;Apaf-1 act conf2=13.9
CCCCCn1c(N)c(C(=O)NCc2cccs2)c2nc3ccccc3nc21,69.8,
c1ccc2c(c1)CSc1ccccc1C2C1=NCCN1 (centres undefined),-228.3*,Rh110 interf act=12.2;Apaf-1 act conf2=11.9
CC(C)OCCCNC(=O)c1c(N)n(CC2CCCO2)c2nc3ccccc3nc12 (centres undefined),93.9,
COCCOC(=O)c1c(N)n(Cc2ccccc2)c2nc3ccccc3nc12,82.6,
COc1cc2c(cc1OC)-c1c3c(cc4c1[C@@H](C2)N(C)CC4)OCO3,97.5,
CCCNC(=O)c1c(N)n(CC2CCCO2)c2nc3ccccc3nc12 (centres undefined),92.6,
CC(C)C[C@H]1C(=O)N2CCCC2[C@]2(O)O[C@](NC(=O)[C@@H]3C=C4c5cccc6[nH]cc(c56)CC4N(C)C3)(C(C)C)C(=O)N12 (some centres undefined),86.8,
CC(=O)OCC[N+](C)(C)C,-3.3,
COCC(C)OC(=O)c1c(N)n(Cc2ccco2)c2nc3ccccc3nc12 (centres undefined),60.7,
NC(Cc1cc(O)c(O)cc1O)C(=O)O (centres undefined),84.1,
CCCCn1c(NS(=O)(=O)c2ccc(C)cc2)c(C(=O)OCC)c2nc3ccccc3nc21,90.3,
Nc1cc2nc3ccccc3nc2cc1N,62.4,
